For series [1], the system named is Rattus norvegicus. In words: Antiinflammatory activity in Wistar rat assessed as inhibition of carrageenan-induced paw edema administered orally at equimolar oral dose relative to 10 mg/kg flurbiprofen measured after 3 hrs of carrageenan challenge. Format: functional. The method in brief:
(§1)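 Adult Wistar rats of either sex, 150–200 g, n=6 per group, fasted 24 h with water allowed. Dosed orally in 0.5% CMC 1 h before 0.1 ml of 1% carrageenan in saline was injected subplantar into the right hind paw. Paw volume was read by plethysmometer at baseline, 3 h and 4 h. % inhibition = (Vc − Vt)/Vc × 100. ANOVA with Dunnett's test.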
On the technique in general: The carrageenan paw model is a standard test of acute inflammation.

The test system of series [2] is Rattus norvegicus. The experiment in a line: Antiinflammatory activity in Wistar rat assessed as inhibition of carrageenan-induced paw edema administered orally at equimolar oral dose relative to 10 mg/kg flurbiprofen measured after 4 hrs of carrageenan challenge. In kind it is functional. In outline:
as §1

The species entered for series [3] is Rattus norvegicus. In words: Inhibition of lipid peroxidation in rat assessed as malondialdehyde level per 100 mg of tissue. In kind it is functional, organism-based. The method in brief: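 Gastric mucosa taken from the ulcerogenicity rats was scraped, weighed (100 mg) and homogenized in ice-cold 1.15% KCl. SDS, acetate buffer pH 3.5 and 0.8% TBA were added and the mixture heated at 95 °C for 60 min. It was extracted with n-butanol:pyridine (15:1), centrifuged, and the organic layer read at 532 nm. Results given as nmol MDA/100 mg tissue (ε 1.56 × 10⁵ cm⁻¹ M⁻¹).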

Series [4] concerns Mus musculus. The experiment in a line: Analgesic activity in Swiss albino mouse assessed as inhibition of tail withdrawal administered orally at equimolar oral dose relative to 10 mg/kg flurbiprofen after 4 hrs. Format: functional. In outline: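 Tail immersion in Swiss albino mice of either sex, 25–30 g, n=6 per group, dosed orally as a suspension in 0.5% w/v CMC. The lower 5 cm of the tail was dipped in water held at 55 ± 0.5 °C. Reaction time (s) to tail withdrawal was recorded before dosing and 4 h after, with a 10 s cut-off.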

Series [5] has as its system Rattus norvegicus. In words: Gastrointestinal toxicity in rat assessed as gastric mucosal damage severity index administered at equimolar oral dose relative to 30 mg/kg flurbiprofen. Format: organism-based, Gastric mucosa. Set-up: dose 30 mg/kg, route oral. Conditions: in vivo. In outline: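 Wistar rats, n=6 per group, food withdrawn 24 h before oral dosing in 0.5% CMC, then given normal diet for 17 h before sacrifice. Stomachs were opened along the greater curvature and scored under a magnifier (0.5 redness to 3.0 for >5 ulcers). Severity index = mean treated score minus mean control score.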

In series [6] the test system is Rattus norvegicus. In words: Hepatotoxicity in po dosed Wistar albino rat assessed as total protein content administered at equimolar oral dose relative to 10 mg/kg flurbiprofen after 15 days. In kind it is toxicity, organism-based. More on the design: dose 10 mg/kg, route oral. The conditions noted are these: in vivo, 360 h. The method in brief: (§2)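 Wistar albino rats of either sex, 150–200 g, n=6 per group, given oral doses in 0.5% w/v CMC once daily for 15 days; controls received vehicle. Retro-orbital blood was clotted 45 min at room temperature and serum separated by centrifugation at 2500 rpm for 15 min for the biochemical assays. ANOVA with Dunnett's test against control.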

In series [7] the test system is Rattus norvegicus. In words: Hepatotoxicity in po dosed Wistar albino rat assessed as serum glutamate oxaloacetate transaminase activity administered at equimolar oral dose relative to 10 mg/kg flurbiprofen after 15 days. Format: toxicity, organism-based. More on the design: dose 10 mg/kg, route oral. Conditions: in vivo, 360 h. In outline:
as §2

The subject of series [8] is Rattus norvegicus. The experiment in a line: Hepatotoxicity in po dosed Wistar albino rat assessed as serum glutamate pyruvate transaminase activity administered at equimolar oral dose relative to 10 mg/kg flurbiprofen after 15 days. More on the design: dose 10 mg/kg, route oral. The conditions noted are these: in vivo, 360 h. Format: toxicity, organism-based. The method in brief:
as §2

Series [9] relates to Rattus norvegicus. The experiment in a line: Hepatotoxicity in po dosed Wistar albino rat assessed as total albumin content administered at equimolar oral dose relative to 10 mg/kg flurbiprofen after 15 days. In kind it is toxicity, organism-based. More on the design: dose 10 mg/kg, route oral. Conditions: in vivo, 360 h. The method in brief: as §2

For the compound `CCCCNc1nnc(COc2ccc(-c3ccccc3)cc2)o1`, the inhibition in vivo in series [1] and in series [2] was 15.9% throughout.

As to `Clc1ccc(OCc2nnc(COc3ccc(-c4ccccc4)cc3)o2)c(Cl)c1`, the inhibition in vivo in series [1] and in series [2] was 29.5% in each case.

Take `Sc1nnc(COc2ccc(-c3ccccc3)cc2)n1-c1ccc(Cl)cc1`: the inhibition in vivo in [1] came out at 15.9%; in series [2], 18.2%.

As to `Fc1ccc(Nc2nnc(COc3ccc(-c4ccccc4)cc3)o2)cc1`, the inhibition in vivo in [1] and in [2] was 52.3% each time.

Turning to `Clc1ccc(-c2nnc(COc3ccc(-c4ccccc4)cc3)o2)cc1`, the results for the inhibition in vivo in [1], in series [2] and in series [4] were 75%, 77.3% and 16.9%, respectively. For the same compound, the Activity in series [3] was found to be 5.88 nmol. The UI in series [5] was 1.

Consider `Cc1ccccc1-n1c(S)nnc1COc1ccc(-c2ccccc2)cc1`, for which the inhibition in vivo is 56.8% in series [1] and 59.1% in series [2].

Take `Sc1nnc(COc2ccc(-c3ccccc3)cc2)n1-c1ccc(Br)cc1`: the inhibition in vivo in series [1] and in series [2] was 31.8% throughout.

As for `c1ccc(-c2ccc(OCc3nnc(-c4ccccc4)o3)cc2)cc1`, the inhibition in vivo in series [1] and in [2] was 18.2% each time.

With `CCCCNc1nnc(COc2ccc(-c3ccccc3)cc2)s1`, the inhibition in vivo in series [1] and in series [2] was 27.3% throughout.

For the compound `CC(C(=O)O)c1ccc(-c2ccccc2)c(F)c1` (configuration not stated) [FLURBIPROFEN], the inhibition in vivo was determined as 75% in [1], 79.5% in series [2] and 69.5% in series [4]. The Activity in [3] is 7.51 nmol. The UI in [5] is given as 1.666.

In the case of `Fc1ccc(Nc2nnc(COc3ccc(-c4ccccc4)cc3)s2)cc1`, the inhibition in vivo in [1] turned out to be 27.3%; in [2] it was 29.5%.

Regarding `COc1ccc2cc(C(C)c3nnc(COc4ccc(-c5ccccc5)cc4)o3)ccc2c1` (configuration not stated), the inhibition in vivo in [1] and in [2] was 25% in each case.

As to `Cc1ccc(-n2c(S)nnc2COc2ccc(-c3ccccc3)cc2)c(C)c1`, the inhibition in vivo in series [1] and in series [2] was 54.5% each time.

Take `Clc1ccccc1-c1nnc(COc2ccc(-c3ccccc3)cc2)o1`: the inhibition in vivo in series [1] is 59.1%; in series [2], 63.6%.

For `Brc1ccc(Nc2nnc(COc3ccc(-c4ccccc4)cc3)s2)cc1`, the inhibition in vivo in series [1] and in [2] was 63.6% each time.

As to `Cc1ccccc1Nc1nnc(COc2ccc(-c3ccccc3)cc2)s1`, the inhibition in vivo in series [1] was determined as 25%; in series [2] it was 29.5%.

As for `Clc1ccc(Nc2nnc(COc3ccc(-c4ccccc4)cc3)s2)cc1`, the inhibition in vivo in [1] turned out to be 52.3%; in series [2], 54.5%.

With `Clc1ccc(-c2nnc(COc3ccc(-c4ccccc4)cc3)o2)c(Cl)c1`, the inhibition in vivo in series [1] was determined as 56.1%; in series [2] it was 57.6%.

`Fc1ccc(-n2c(S)nnc2COc2ccc(-c3ccccc3)cc2)cc1`: the values for the inhibition in vivo in series [1], in series [2] and in [4] were 75%, 79.5% and 30.5%, respectively. Besides, the Activity in series [3] worked out at 5.34 nmol. Further, the UI in [5] was determined as 0.833.

Take `Cc1ccc(Nc2nnc(COc3ccc(-c4ccccc4)cc3)s2)c(C)c1`: the inhibition in vivo in series [1] and in [2] was 56.8% in each case.

`CCCCn1c(S)nnc1COc1ccc(-c2ccccc2)cc1`: the inhibition in vivo in [1] came out at 75%; in series [2], 81.8%; in [4] it was 58.2%. For the same compound, the Activity in series [3] stood at 5.19 nmol; in series [6] it was 1.82 g/dL; in series [7] it was 138 U/ml; in [8] it was 22.67 U/ml; in [9] it was 0.71 g/dL. Also, in [5], the UI is given as 0.666.

`CC(C)Cc1ccc(C(C)c2nnc(COc3ccc(-c4ccccc4)cc3)o2)cc1` (configuration not stated): the inhibition in vivo in series [1] amounted to 77.3%; in [2] it was 79.5%; in series [4], 72.8%. In addition, the Activity in series [3] is 5.28 nmol; in series [6], 1.92 g/dL; in series [7] it was 141.09 U/ml; in series [8] it was 29.17 U/ml; in [9], 1.72 g/dL. In addition, the UI in series [5] is given as 0.75.

A word on the inhibition in vivo: it is the relative decrease from the control value, in per cent.

(Values after ChEMBL document CHEMBL1154475, “1,3,4-Oxadiazole/thiadiazole and 1,2,4-triazole derivatives of biphenyl-4-yloxy acetic acid: synthesis and preliminary evaluation of biological properties” (Eur J Med Chem, 2008).)
